ChEMBL document CHEMBL4334424, “The winding road of the uvaretin class of natural products: from total synthesis to bioactive agent discovery” (Medchemcomm, 2019)

Key:
HeLa = experiment: Cytotoxicity against human HeLa cells assessed as reduction in cell viability incubated for 72 hrs by alamar blue assay; type: functional, cell-based
Method in brief: (§1)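 Adherent cells were seeded at 1500 cells/well in 384-well plates and allowed 2–3 h to attach. Compounds in DMSO, diluted in media over 31.6 nM–200 μM, were tested in triplicate for 72 h continuous exposure at 37 °C, 5% CO2. Alamar Blue was added for the final 3 h and fluorescence read (ex 560/em 590 nm). IC50 was fitted from ≥3 independent experiments.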

U-937 = experiment: Cytotoxicity against human U937 cells assessed as reduction in cell viability incubated for 72 hrs by alamar blue assay; type: functional, cell-based; details: U-937, 72 h
Method in brief: (§2)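 Suspension cells (2200/well, 384-well) were added directly onto compound in media with no attachment period. Compounds spanned 31.6 nM–200 μM in triplicate, with 72 h exposure at 37 °C, 5% CO2. Alamar Blue was added for the last 3 h and fluorescence read (ex 560/em 590 nm). IC50 came from ≥3 independent experiments.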

A549 = experiment: Cytotoxicity against human A549 cells assessed as reduction in cell viability incubated for 72 hrs by alamar blue assay; type: functional, cell-based; details: A549, 72 h; method in brief: as §1
MIA PaCa-2 [1] = experiment: Cytotoxicity against human MIAPaCa2 cells assessed as reduction in cell viability incubated for 72 hrs by alamar blue assay; type: functional, cell-based; details: MIA PaCa-2, 72 h; method in brief: as §1
REH [2] = experiment: Cytotoxicity against human REH cells assessed as reduction in cell viability incubated for 72 hrs by alamar blue assay; type: functional, cell-based; method in brief: as §2
HCT-116 = experiment: Cytotoxicity against human HCT116 cells assessed as reduction in cell viability incubated for 72 hrs by alamar blue assay; type: functional, cell-based; details: HCT-116, 72 h; method in brief: as §1
MIA PaCa-2 [3] = experiment: Cytotoxicity against human MIAPaCa2 cells assessed as cell viability at 2.5 uM incubated for 72 hrs in presence of 10 uM 6TP by alamar blue assay (reference value: 6.9 %); type: functional
Method in brief: (§3)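 Combination assay in 96-well plates with 100 μL final volume and 1% DMSO. Two test-compound concentrations were crossed with five 6TP concentrations, then cells were added (4000/well adherent, 7000/well suspension). Plates ran 72 h at 37 °C, 5% CO2, with Alamar Blue viability read-out and ≥3 independent experiments. Combination index was calculated by the Chou–Talalay method.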

MIA PaCa-2 [4] = experiment: Cytotoxicity against human MIAPaCa2 cells assessed as cell viability at 2.5 uM incubated for 72 hrs in presence of 25 uM 6TP by alamar blue assay (reference value: 6.4 %); type: functional; method in brief: as §3
MIA PaCa-2 [5] = experiment: Cytotoxicity against human MIAPaCa2 cells assessed as cell viability at 2.5 uM incubated for 72 hrs in presence of 50 uM 6TP by alamar blue assay (reference value: 13.8 %); type: functional; method in brief: as §3
MIA PaCa-2 [6] = experiment: Cytotoxicity against human MIAPaCa2 cells assessed as cell viability at 2.5 uM incubated for 72 hrs in presence of 100 uM 6TP by alamar blue assay (reference value: 30.7 %); type: functional; method in brief: as §3
MIA PaCa-2 [7] = experiment: Cytotoxicity against human MIAPaCa2 cells assessed as cell viability at 5 uM incubated for 72 hrs in presence of 10 uM 6TP by alamar blue assay (reference value: 6.9 %); type: functional; method in brief: as §3
MIA PaCa-2 [8] = experiment: Cytotoxicity against human MIAPaCa2 cells assessed as cell viability at 5 uM incubated for 72 hrs in presence of 25 uM 6TP by alamar blue assay (reference value: 6.4 %); type: functional; method in brief: as §3
MIA PaCa-2 [9] = experiment: Cytotoxicity against human MIAPaCa2 cells assessed as cell viability at 5 uM incubated for 72 hrs in presence of 50 uM 6TP by alamar blue assay (reference value: 13.8 %); type: functional; method in brief: as §3
MIA PaCa-2 [10] = experiment: Cytotoxicity against human MIAPaCa2 cells assessed as cell viability at 5 uM incubated for 72 hrs in presence of 100 uM 6TP by alamar blue assay (reference value: 30.7 %); type: functional; method in brief: as §3
REH [11] = experiment: Cytotoxicity against human REH cells assessed as cell viability at 2.5 uM incubated for 72 hrs in presence of 10 uM 6TP by alamar blue assay (reference value: 10.8 %); type: functional; method in brief: as §3
REH [12] = experiment: Cytotoxicity against human REH cells assessed as cell viability at 2.5 uM incubated for 72 hrs in presence of 25 uM 6TP by alamar blue assay (reference value: 12.2 %); type: functional; method in brief: as §3
REH [13] = experiment: Cytotoxicity against human REH cells assessed as cell viability at 2.5 uM incubated for 72 hrs in presence of 50 uM 6TP by alamar blue assay (reference value: 21.9 %); type: functional; method in brief: as §3
REH [14] = experiment: Cytotoxicity against human REH cells assessed as cell viability at 2.5 uM incubated for 72 hrs in presence of 100 uM 6TP by alamar blue assay (reference value: 49.5 %); type: functional; method in brief: as §3
REH [15] = experiment: Cytotoxicity against human REH cells assessed as cell viability at 5 uM incubated for 72 hrs in presence of 10 uM 6TP by alamar blue assay (reference value: 10.8 %); type: functional; method in brief: as §3
REH [16] = experiment: Cytotoxicity against human REH cells assessed as cell viability at 5 uM incubated for 72 hrs in presence of 25 uM 6TP by alamar blue assay (reference value: 12.2 %); type: functional; method in brief: as §3
REH [17] = experiment: Cytotoxicity against human REH cells assessed as cell viability at 5 uM incubated for 72 hrs in presence of 50 uM 6TP by alamar blue assay (reference value: 21.9 %); type: functional; method in brief: as §3
REH [18] = experiment: Cytotoxicity against human REH cells assessed as cell viability at 5 uM incubated for 72 hrs in presence of 100 uM 6TP by alamar blue assay (reference value: 49.5 %); type: functional; method in brief: as §3
MIA PaCa-2 [19] = experiment: Cytotoxicity against human MIAPaCa2 cells assessed as combinational index at 2.5 uM incubated for 72 hrs in presence of 25 uM 6TP by alamar blue assay; type: functional; method in brief: as §3
MIA PaCa-2 [20] = experiment: Cytotoxicity against human MIAPaCa2 cells assessed as combinational index at 2.5 uM incubated for 72 hrs in presence of 50 uM 6TP by alamar blue assay; type: functional; method in brief: as §3
MIA PaCa-2 [21] = experiment: Cytotoxicity against human MIAPaCa2 cells assessed as combinational index at 2.5 uM incubated for 72 hrs in presence of 100 uM 6TP by alamar blue assay; type: functional; method in brief: as §3
MIA PaCa-2 [22] = experiment: Cytotoxicity against human MIAPaCa2 cells assessed as combinational index at 2.5 uM incubated for 72 hrs in presence of 200 uM 6TP by alamar blue assay; type: functional; method in brief: as §3
MIA PaCa-2 [23] = experiment: Cytotoxicity against human MIAPaCa2 cells assessed as combinational index at 5 uM incubated for 72 hrs in presence of 25 uM 6TP by alamar blue assay; type: functional; method in brief: as §3
MIA PaCa-2 [24] = experiment: Cytotoxicity against human MIAPaCa2 cells assessed as combinational index at 5 uM incubated for 72 hrs in presence of 50 uM 6TP by alamar blue assay; type: functional; method in brief: as §3
MIA PaCa-2 [25] = experiment: Cytotoxicity against human MIAPaCa2 cells assessed as combinational index at 5 uM incubated for 72 hrs in presence of 100 uM 6TP by alamar blue assay; type: functional; method in brief: as §3
MIA PaCa-2 [26] = experiment: Cytotoxicity against human MIAPaCa2 cells assessed as combinational index at 5 uM incubated for 72 hrs in presence of 200 uM 6TP by alamar blue assay; type: functional; method in brief: as §3
MIA PaCa-2 [27] = experiment: Cytotoxicity against human MIAPaCa2 cells assessed as cell viability at 2.5 uM incubated for 72 hrs by alamar blue assay (reference value: 0 %); type: functional; details: MIA PaCa-2, 72 h, read-out: Activity; method in brief: as §3
MIA PaCa-2 [28] = experiment: Cytotoxicity against human MIAPaCa2 cells assessed as cell viability at 5 uM incubated for 72 hrs by alamar blue assay (reference value: 0 %); type: functional; details: MIA PaCa-2, 72 h, read-out: Activity; method in brief: as §3
REH [29] = experiment: Cytotoxicity against human REH cells assessed as cell viability at 2.5 uM incubated for 72 hrs by alamar blue assay (reference value: 0 %); type: functional; details: read-out: Activity; method in brief: as §3
REH [30] = experiment: Cytotoxicity against human REH cells assessed as cell viability at 5 uM incubated for 72 hrs by alamar blue assay (reference value: 0 %); type: functional; details: read-out: Activity; method in brief: as §3
REH [31] = experiment: Cytotoxicity against human REH cells assessed as combinational index at 2.5 uM incubated for 72 hrs in presence of 25 uM 6TP by alamar blue assay; type: functional; method in brief: as §3
REH [32] = experiment: Cytotoxicity against human REH cells assessed as combinational index at 2.5 uM incubated for 72 hrs in presence of 50 uM 6TP by alamar blue assay; type: functional; method in brief: as §3
REH [33] = experiment: Cytotoxicity against human REH cells assessed as combinational index at 2.5 uM incubated for 72 hrs in presence of 100 uM 6TP by alamar blue assay; type: functional; method in brief: as §3
REH [34] = experiment: Cytotoxicity against human REH cells assessed as combinational index at 2.5 uM incubated for 72 hrs in presence of 200 uM 6TP by alamar blue assay; type: functional; method in brief: as §3
REH [35] = experiment: Cytotoxicity against human REH cells assessed as combinational index at 5 uM incubated for 72 hrs in presence of 25 uM 6TP by alamar blue assay; type: functional; method in brief: as §3
REH [36] = experiment: Cytotoxicity against human REH cells assessed as combinational index at 5 uM incubated for 72 hrs in presence of 50 uM 6TP by alamar blue assay; type: functional; method in brief: as §3
REH [37] = experiment: Cytotoxicity against human REH cells assessed as combinational index at 5 uM incubated for 72 hrs in presence of 100 uM 6TP by alamar blue assay; type: functional; method in brief: as §3
REH [38] = experiment: Cytotoxicity against human REH cells assessed as combinational index at 5 uM incubated for 72 hrs in presence of 200 uM 6TP by alamar blue assay; type: functional; method in brief: as §3

COCOc1cc(OC)c(C(=O)/C=C/c2ccccc2)c(OCOC)c1
IC50 (HeLa): 9.7 µM | IC50 (U-937): 5.9 µM | IC50 (A549): 4.2 µM | IC50 (MIA PaCa-2 [1]): 2.2 µM | IC50 (REH [2]): 9.2 µM | IC50 (HCT-116): > 20 µM | Activity (MIA PaCa-2 [3]): 16.5% | Activity (MIA PaCa-2 [4]): 18.6% | Activity (MIA PaCa-2 [5]): 25.1% | Activity (MIA PaCa-2 [6]): 49.1% | Activity (MIA PaCa-2 [7]): 25.4% | Activity (MIA PaCa-2 [8]): 30% | Activity (MIA PaCa-2 [9]): 40.8% | Activity (MIA PaCa-2 [10]): 61.2% | Activity (REH [11]): 11.1% | Activity (REH [12]): 13.5% | Activity (REH [13]): 22.1% | Activity (REH [14]): 51% | Activity (REH [15]): 12.7% | Activity (REH [16]): 19.1% | Activity (REH [17]): 26.1% | Activity (REH [18]): 51% | CI (MIA PaCa-2 [19]): 0.67 | CI (MIA PaCa-2 [20]): 0.79 | CI (MIA PaCa-2 [21]): 0.72 | CI (MIA PaCa-2 [22]): 0.31 | CI (MIA PaCa-2 [23]): 0.55 | CI (MIA PaCa-2 [24]): 0.51 | CI (MIA PaCa-2 [25]): 0.36 | CI (MIA PaCa-2 [26]): 0.19 | viability at 2.5 µM (MIA PaCa-2 [27]): 10.2% | viability at 5 µM (MIA PaCa-2 [28]): 16.2% | viability at 2.5 µM (REH [29]): 8.1% | viability at 5 µM (REH [30]): 9% | CI (REH [31]): 0.81 | CI (REH [32]): 1.36 | CI (REH [33]): 1.36 | CI (REH [34]): 0.63 | CI (REH [35]): 0.67 | CI (REH [36]): 0.84 | CI (REH [37]): 1.06 | CI (REH [38]): 0.64
